High-throughput results as filed in PubChem.
Shown are actives, neighbours in structure and some others; about 1.6% of the full set was active somewhere.
eIF4E-4G inh = eIF4E–eIF4G protein interaction inhibitors, primary screen, biochemical, uHTS, TR-FRET, eIF4GI fragment; TR-FRET eIF4E-eIF4GI(517-606) binding, 2 h; 220,000 tested, 0.37% active; inhibition, % at 21.7 µM;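 further: 0% = full FRET control wells and 100% = background wells lacking eIF4GI fragment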
14-3-3 Bad PPI = inhibitors of 14-3-3 zeta/Bad binding, primary screen, biochemical, TR-FRET, bovine 14-3-3 zeta; TR-FRET 14-3-3zeta/Dy647-pBad peptide displacement, 1 h; inhibition, % at 21.7 µM; 220,000 tested, 0.71% active; AID 781, 2007;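 active means inhibition above about 70%, limit read from the data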;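 further: 0% = full 14-3-3 plus peptide FRET controls and 100% = background without 14-3-3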
SUMO HTRF inh = inhibitors of in vitro SUMOylation cascade, primary screen, biochemical, HTRF, uHTS. HTRF SUMOylation assay, SAE1/SAE2 + UBC9. SUMO-conjugating enzyme UBC9 (Homo sapiens), P63279. inhibition, % at 35 µM. 290,000 tested, 0.36% active; in the data active means inhibition above about 50%, passing the limit was not always enough
Tb MetRS inh = T. brucei MetRS inhibitors, primary screen, biochemical, luminescence | purified T. brucei MetRS, ATP depletion, Kinase-Glo luminescence | inhibition, % at 11.9 µM | methionyl-tRNA synthetase (Trypanosoma brucei brucei) | 360,000 tested, 0.4% active;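 active means inhibition above a per-plate cutoff of the control wells' mean inhibition plus 3 SD, cut at about 5.5% in these data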;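 further: 0% = DMSO wells median and 100% = median of wells with control inhibitor compound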
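Dosing: 11.9 µM compound single dose, 0.9% DMSO; Assay system: purified T. brucei MetRS enzyme; Measured by: Kinase-Glo luciferase luminescence reporting remaining unconsumed ATP; Schedule: 15 min plus 2 h at 25 °C.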
p97 inhibitor = inhibitors of human p97 ATPase, primary screen, biochemical; Transitional endoplasmic reticulum ATPase (Homo sapiens), P55072; recombinant p97 ATPase, Kinase-Glo ATP luminescence, 3 h; inhibition, % at 8 µM; 220,000 tested, 0.42% active; AID 1481, 2009; in the data active means inhibition above about 15%;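 further: 0% = DMSO vehicle and 100% = wells lacking enzyme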
Target sequence (P55072 whole entry, looked up): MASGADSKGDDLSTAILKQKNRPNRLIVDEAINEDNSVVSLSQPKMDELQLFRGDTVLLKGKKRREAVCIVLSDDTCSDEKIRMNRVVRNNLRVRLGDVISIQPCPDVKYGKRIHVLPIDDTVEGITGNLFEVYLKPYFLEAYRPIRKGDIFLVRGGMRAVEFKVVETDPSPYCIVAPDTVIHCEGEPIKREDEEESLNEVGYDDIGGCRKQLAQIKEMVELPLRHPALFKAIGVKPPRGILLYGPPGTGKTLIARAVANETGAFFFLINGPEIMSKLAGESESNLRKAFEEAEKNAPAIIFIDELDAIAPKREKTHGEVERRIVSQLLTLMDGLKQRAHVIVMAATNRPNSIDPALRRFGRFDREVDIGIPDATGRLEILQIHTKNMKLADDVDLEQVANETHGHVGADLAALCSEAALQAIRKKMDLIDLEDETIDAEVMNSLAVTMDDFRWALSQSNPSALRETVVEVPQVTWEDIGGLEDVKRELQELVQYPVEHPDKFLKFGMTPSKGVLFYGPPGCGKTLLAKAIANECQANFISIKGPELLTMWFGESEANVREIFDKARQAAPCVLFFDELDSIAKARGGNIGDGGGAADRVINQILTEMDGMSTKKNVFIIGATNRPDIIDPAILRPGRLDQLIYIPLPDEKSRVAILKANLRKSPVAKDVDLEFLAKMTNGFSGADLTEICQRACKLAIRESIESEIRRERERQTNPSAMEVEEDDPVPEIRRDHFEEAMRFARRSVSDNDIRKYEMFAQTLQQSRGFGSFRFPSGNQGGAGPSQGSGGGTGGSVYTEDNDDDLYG
p47phox inh = p47phox/p22phox peptide binding inhibitors, primary screen, biochemical, uHTS, NADPH oxidase regulatory subunit. Neutrophil cytosol factor 1 (Homo sapiens), P14598. fluorescence polarization, 2 h. inhibition, % at 24.7 µM. 220,000 tested, 0.53% active. AID 1274, 2008;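 further: 0% = p47phox with labelled peptide and 100% = labelled peptide alone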
The depositor's hits bear a star; nt = not tested or not shown; [ ] = dose if it differs, or a comment.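 How the source made its calls, unless noted: active means inhibition above about 30% (limit read from the data); inactive means the rest.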

SMILES | eIF4E-4G inh | 14-3-3 Bad PPI | SUMO HTRF inh | Tb MetRS inh | p97 inhibitor | p47phox inh
Cc1ccc(C)c(NC(=S)NCCN(C2CCCCC2)C2CCCC2)c1 | 97* | -13 | 5 | 1 | 5 | -10
O=C(NC1CCCCC1)N(Cc1nc2ccccc2c(=O)[nH]1)C1CCCC1 | nt | nt | -6 | 0 | -2 | 31*
Cn1nccc1C(=O)Nc1ccccc1C(=O)O | -15 | 43 | 19 | -1 | 0 | 178*
COc1ccc(N2CCN(C(=O)c3cccc(N4C(=O)C5C6C=CC(C6)C5C4=O)c3)CC2)cc1 (centres undefined) | nt | nt | -9 | 0 | nt | nt
CN(C)c1ccc(/C=C/c2ccc3c4ccccc4ccc3[n+]2-c2ccccc2)cc1 | 75* | -13 | -22 | -2 | -14 | -55
CCCn1c(SCC(=O)NC2CCCC2)nc2c1c(=O)n(C)c(=O)n2C | nt | nt | 16 | 0 | nt | nt
COc1ccc(-c2nnc(SCC(=O)N3CCCC3=O)n2N)cc1OC | nt | nt | nt | 0 | nt | nt
N#CC1=C(N)OC2=C(CN(Cc3ccccc3)C/C2=C\c2cccnc2)C1c1cccnc1 (centres undefined) | -4 | -12 | 0 | 0 | 2 | 123*
CSc1ccc(/C=N/NC(=O)CNc2cccc3ccccc23)cc1 | 1 | 1 | 47 | 0 | 2 | -3
Cc1oc(-c2ccc(Cl)cc2)[n+]([O-])c1C | 2 | 84* | 14 | 0 | -2 | 9
O=C(CCC(=O)c1cccs1)NCc1ccccc1Cl | nt | nt | nt | 0 | nt | nt
Clc1nssc1=Nc1ccccc1 | 51* | 26 | -3 | 0 | 5 | 7
COC(=O)c1c(N)n(-c2ccc(N3CCOCC3)cc2)c2nc3ccccc3nc12 | nt | nt | 52* | nt | nt | nt
Cc1cc(N2CCOCC2)n2nc(C)c(-c3ccccc3)c2n1 | 89* | -9 | 16 | -2 | 2 | 1
Cc1nc2ccc(NC(=O)NCc3ccco3)cc2s1 | -2 | 1 | 67* | -1 | 5 | -4
O=c1c2cc(N3CCOCC3)ccc2[nH]c(=S)n1CCCN1CCCC1 | -10 | -12 | 42 | -1 | 3 | 1
O=C(Nc1ccc(Br)cc1)c1ccc(N2C(=O)C3CC=C(Cl)CC3C2=O)cc1 (centres undefined) | -58 | 6 | 53* | -1 | 3 | -25
CC1CCN(Cc2c(C(=O)N/N=C/c3cc(Cl)ccc3O)nnn2-c2nonc2N)CC1 | nt | nt | 82* | 0 | nt | nt
COc1cccc(C(c2nnnn2C2CCCC2)N2CCN(C/C=C/c3ccccc3)CC2)c1OC (centres undefined) | nt | nt | nt | 0 | nt | nt
Cc1ccc(N=C2NC(=O)/C(=C/C=C/c3ccco3)S2)cc1 | 20 | 12 | 46 | 3 | 10 | -15
CCOCCCNC(=S)N1CCN(Cc2ccc3c(c2)OCO3)CC1 | 0 | 95* | 6 | 0 | 6 | -8
COCc1cc(=O)[nH]c(Nc2nc3ccccc3o2)n1 | -3 | -11 | -44 | 0 | 4 | -9
Oc1ccc(O)c(Cc2nc3ccccc3s2)c1 | -2 | 3 | -13 | 0 | 15* | -3
Nc1cc(OCC(F)(F)F)cc([N+](=O)[O-])c1 | 0 | -14 | -22 | 1 | -1 | -2
CC1=C(c2ccccc2)[N+](=O)C2(CCCC2)N1[O-] | -5 | 3 | 10 | 0 | 3 | -4
SMILES | eIF4E-4G inh | 14-3-3 Bad PPI | SUMO HTRF inh | Tb MetRS inh | p97 inhibitor | p47phox inh
O=C1Nc2ccccc2-n2nnnc2C1N1CCN(C(=O)C2CCCO2)CC1 (centres undefined) | nt | nt | nt | -1 | nt | nt
CCc1nc2sc3ccccc3c(=O)c2c(=O)n1Cc1ccco1 | 19 | 8 | 13 | -1 | 5 | -37
COc1ccc(C(C(=O)Nc2ccc(F)cc2)N2CCN(C(=O)c3ccco3)CC2)cc1 (centres undefined) | nt | nt | nt | 0 | nt | nt
CCCCCn1c(=O)[nH]c2cc(C(=O)N3CCN(Cc4ccc5c(c4)OCO5)CC3)ccc2c1=O | 44* | -3 | 12 | -3 | -2 | -9
Nn1c(SCc2ccccc2F)nnc1-c1cccnc1 | 2 | -11 | -12 | 0 | 1 | -13
CCNC(=O)CC1C(=O)N(c2ccc(F)cc2)C(=S)N1CCc1ccncc1 (centres undefined) | 2 | 18 | 8 | -1 | -1 | 0
O=C(CN1C(=O)NC2(CCOc3ccccc32)C1=O)NCc1ccccc1 (centres undefined) | nt | nt | nt | -1 | nt | nt
CCOC(=O)c1c(CSC(=N)N)n(-c2ccc(C)cc2)c2cc(Br)c(OC(C)=O)cc12 | 17 | 61 | 8 | -1 | 4 | 37*
C=CCc1cc(C)ccc1OCC(O)CN1CCN(c2ccccc2)CC1 (centres undefined) | 1 | 70* | -20 | 0 | -2 | -4
CC(C)(C)NC(=O)NC(=O)CSc1n[nH]c(-c2ccccc2Br)n1 | -4 | -8 | 9 | -1 | 5 | -3
CC1=NN(c2ccc(Cl)c(C(=O)O)c2)C(=O)/C1=C\c1ccc(-c2ccc(C(=O)O)cc2)o1 | 21 | -25 | 82* | 1 | 6 | -16
O=C(O)c1ccccc1-n1ncc2c1/C(=C/c1ccc(Cl)cc1)CC2 | 16 | 79* | 29 | nt | -1 | -9
COC(=O)C1=CN(c2ccc(N3CCOCC3)cc2)C(N)=C(C#N)C1c1cccc(F)c1 (centres undefined) | nt | nt | nt | -1 | nt | nt
CCCSc1nc2c(c(=O)[nH]c(=O)n2C)n1Cc1ccc(C)cc1 | 1 | 11 | 23 | 0 | 3 | 33*
Nc1cc(N)c(OCC(F)(F)F)cc1OCC(F)(F)F | -11 | -12 | 49 | 0 | 19* | 4
COC(=O)C(CC(=O)c1ccc(Cl)cc1)c1ccc(C(C)C)cc1 (centres undefined) | nt | nt | 0 | 0 | -1 | 32*
COc1cc(NC(=O)CSc2nc3ncnc(N)c3[nH]2)c(C(=O)O)cc1OC | nt | nt | 9 | -1 | nt | nt
Cn1cc(S(=O)(=O)NC[C@H]2O[C@@H](n3cnc4c(N)ncnc43)[C@H](O)[C@@H]2O)cn1 | nt | nt | nt | 0 | nt | nt
CCn1c(=O)c(-[n+]2ccccc2)c(O)c2ccccc21 | 3 | 72* | 1 | 0 | 4 | -1
O=C(Cc1cccc2ccccc12)Nc1c(F)cccc1F | nt | nt | 5 | 0 | nt | nt
